Only some compounds are listed: those with a hit (about 2.7% of all), similar ones and a draw of the others.
ARFGAP1 inhibitor: inhibits rat ARF GTPase activating protein 1; Q62848; Arfgap1-stimulated ARF1 GTP hydrolysis, GDP FP detection; inhibition, % at 16.5 µM; hit rate 0.26% among 360,000; AID 651572;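 active = inhibition above a per-plate limit, mean inhibition of low control wells plus 3 SD, cut at about 25% in these data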;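 also: 0% = DMSO wells with enzyme and 100% = wells lacking Arfgap1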
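Replicates: Single well per compound | Assay system: Truncated rat Arfgap1 GAP domain | Control set: No-Arfgap1 wells (100%) versus DMSO full-reaction wells (0%) | Times: Enzyme reaction 120 min at 25 °C after 20 min preincubation | Reagent: Human ARF1(Δ1-17)-GTP substrate | Measured by: Tracer-displacement fluorescence polarization with EDTA stop, 620/688 nm | Measure: Percent inhibition of Arfgap1-stimulated GTP hydrolysis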
PAFAH1B2 inh: blocks human PAF acetylhydrolase 1b catalytic subunit 2; recombinant PAFAH1B2, FP-rhodamine activity probe, fluorescence polarization; hit rate 1.2% among 340,000; inhibition, % at 3.39 µM; AID 492953; P68402;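 active = inhibition above the mean of all tested compounds plus 3 SD, cut at about 24% in these data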;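 also: 0% = enzyme with DMSO and 100% = wells lacking PAFAH1B2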
Target sequence (P68402 whole entry, looked up): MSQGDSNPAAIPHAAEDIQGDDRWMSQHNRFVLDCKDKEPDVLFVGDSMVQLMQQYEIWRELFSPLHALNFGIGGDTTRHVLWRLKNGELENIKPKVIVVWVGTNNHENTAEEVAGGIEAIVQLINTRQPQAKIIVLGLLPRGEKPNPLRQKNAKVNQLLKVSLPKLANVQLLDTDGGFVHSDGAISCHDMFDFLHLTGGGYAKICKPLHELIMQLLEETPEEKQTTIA
PAFAH2 FP inh: inhibitors of human PAFAH2; Q99487; recombinant PAFAH2, FP-rhodamine activity probe, fluorescence polarization; inhibition, % at 3.39 µM; hit rate 0.99% among 340,000; AID 492956;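 active = inhibition above the mean over all tested compounds plus 3 SD, cut at about 30% in these data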;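 also: inhibitors block probe labeling of enzyme so polarization drops; 0% = enzyme with DMSO and 100% = wells lacking PAFAH2 protein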
PAFAH1B3 FP inh: blocks human PAF acetylhydrolase 1B catalytic subunit 3; Q15102; recombinant PAFAH1B3, FP-rhodamine probe, fluorescence polarization; inhibition, % at 3.39 µM; hit rate 0.28% among 340,000; AID 492972;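 active = inhibition above the screen-wide average of all tested compounds plus 3 SD, cut at about 25% in these data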;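 also: 0% = enzyme with DMSO only and 100% = wells lacking PAFAH1B3 protein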
ASAP1 inh: inhibitors of human ASAP1 ArfGAP activity. hit rate 0.19% among 360,000. ASAP1-stimulated ARF1 GTP hydrolysis, GDP FP detection. inhibition, % at 16.5 µM. AID 624377; in the data active = inhibition above about 25%;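 also: 0% = vehicle with enzyme and substrate and 100% = no enzyme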
Target sequence (Q9ULH1 325-724 limits assumed): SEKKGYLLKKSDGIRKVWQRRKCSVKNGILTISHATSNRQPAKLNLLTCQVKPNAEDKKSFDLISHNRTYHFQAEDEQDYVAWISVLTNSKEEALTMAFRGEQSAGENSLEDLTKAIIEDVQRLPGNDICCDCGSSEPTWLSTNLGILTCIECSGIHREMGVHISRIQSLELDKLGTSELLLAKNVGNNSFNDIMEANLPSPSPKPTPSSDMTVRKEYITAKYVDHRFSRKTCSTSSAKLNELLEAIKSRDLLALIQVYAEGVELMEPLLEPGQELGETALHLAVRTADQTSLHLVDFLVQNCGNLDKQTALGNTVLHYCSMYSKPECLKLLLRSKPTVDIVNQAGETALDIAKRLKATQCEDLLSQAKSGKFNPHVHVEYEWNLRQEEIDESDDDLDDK
pPAFAH FP inh: inhibitors of human plasma PAF acetylhydrolase (pPAFAH); recombinant pPAFAH, FP-rhodamine probe fluorescence polarization; hit rate 1.5% among 330,000; inhibition, % at 3.39 µM;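 active = inhibition above the mean inhibition across the screen plus 3 SD, cut at about 25% in these data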;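 also: inhibitors block binding of the rhodamine activity-based probe so polarization drops; 0% = enzyme with DMSO and 100% = wells lacking pPAFAH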
ASAP1 inh confirm: ASAP1 inhibition confirmed. hit rate 37% among 620. AID 624431. ASAP1-stimulated Arf1 GTPase, GDP fluorescence polarization. shares compounds with ASAP1 inh. inhibition, % at 16.5 µM;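 active = mean inhibition over triplicates exceeds the hit threshold derived for the earlier primary screening run, cut at about 25% in these data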
An asterisk follows results filed as active; nt = no result given.

SMILES	ARFGAP1 inhibitor	PAFAH1B2 inh	PAFAH2 FP inh	PAFAH1B3 FP inh	ASAP1 inh	pPAFAH FP inh	ASAP1 inh confirm
O=C(Cn1c2ccccc2c(=O)c2ccccc21)N/N=C/c1cc([N+](=O)[O-])ccc1N1CCCCCC1	20.4	-33.2	-74.8	-37.4	37.4*	-0.5	40.1*
COC(=O)C1=C(C)N(C)C(=NCC2CC2)NC1c1ccccc1 (stereo not drawn)	-4.2	nt	nt	nt	-9.5	nt	nt
COc1ccc(Br)cc1C(=O)Nc1cccc(-c2nnc(-c3ccco3)o2)c1	3.5	-10.5	8.5	-12.3	72.5*	1.6	37.3*
O=C(Nc1ccc(Br)cc1)c1cc(-c2ccncc2)nc2ccccc12	16.7	-2.7	-11.6	0.1	29.4*	11.2	15.5
CC(Oc1ccccc1)C(=O)N1CCC2(CC1)Oc1ccc(F)cc1C(=O)C21CC(c2cccnc2)=NO1 (stereo not drawn)	15.3	-4.9	-3.2	6.2	25.8*	6.7	4.7
O=C(COC(=O)c1nc(Cl)ccc1Cl)Nc1ccccc1OC(F)F	3.5	2.8	-2.5	3.8	11.4	10.5	nt
Cc1ccc2c(CC(=O)N3CCN(c4ccccc4)CC3)coc2c1	3.2	3.8	-12.5	1.9	24.8*	-1.4	1.1
CN(CC(=O)Nc1ccc(F)cc1)C(=O)c1cc(-c2cccs2)nn1-c1ccccc1	7.4	4.5	5.9	0.2	0.6	nt	nt
COc1ccc2[nH]c(O)c(N=O)c2c1	7.1	7.9	11.4	18.7	-1.9	16.7	nt
CC1(C)OC(=O)C2=C(CC(CCc3ccccc3)OC2c2ccc(F)cc2)O1 (stereo not drawn)	4.0	nt	nt	nt	9.0	nt	nt
COc1ccc(N(C(=O)CCl)C(C(=O)NC2CCCCC2)c2cccnc2)cc1 (stereo not drawn)	-7.8	-0.4	7.0	2.4	69.9*	1.2	-0.2
CC[C@H](CO)Oc1cc(NCc2ccc(Cl)c(Cl)c2)c2ncn(C(C)C)c2c1	14.0	16.8	11.8	3.7	26.3*	15.3	16.4
Oc1c(Cl)cc(Cl)c2cccnc12	-2.1	1.8	-1.9	4.8	9.7	nt	nt
COc1cc(C2C(C(=O)c3cc4ccccc4o3)=C(O)C(=O)N2c2cc(C)on2)cc(OC)c1OC (stereo not drawn)	-2.7	4.8	-1.5	4.6	6.2	8.0	nt
CCCNC(=O)C1(C)CCN(Cc2ccc(-n3ccnc3)cc2)C1 (stereo not drawn)	3.2	nt	nt	nt	26.1*	nt	1.9
COc1ccc(C2CC(=O)C(c3ccccc3OC)=CN2Cc2ccccc2)cc1 (stereo not drawn)	9.4	nt	nt	nt	3.6	nt	nt
COc1ccc(N2C(=O)[C@@H]3[C@H](C2=O)[C@H]2c4ccccc4C=CN2[C@@H]3C(C)=O)cc1	21.9	2.9	-5.3	16.6	49.2*	1.0	18.0
COCCn1cnc2c(c1=O)c1nc3ccccc3nc1n2/N=C/c1ccc(OC)c(OC)c1	-12.5	6.2	4.3	9.4	32.9*	4.5	37.5*
CC1N(O)C(c2ccc(Cl)cc2Cl)N(O)C1(C)C (stereo not drawn)	5.1	2.3	-6.2	3.8	25.1*	-0.2	4.7
COc1cc(/C=C/C(=O)OCC(=O)NC(=O)NC2CCCC2)ccc1OCC#N	1.6	3.9	12.6	2.7	5.8	nt	nt
COC(=O)c1cc(NC(=O)c2ccc(Cn3cc(Cl)cn3)o2)cc(C(=O)OC)c1	0.3	6.1	-10.6	-3.5	40.3*	3.5	28.1*
O=C(NNc1cc(Cl)ccc1Cl)c1cccs1	6.3	nt	nt	nt	-11.7	-2.9	nt
O=C(CN1CCOCC1)Nc1cccc(S(=O)(=O)N2CCCCCC2)c1	5.4	1.4	4.5	-1.2	27.4*	1.6	3.6
COC(=O)[C@H](Cc1ccccc1)NC(=O)NCc1ccccc1	-6.7	7.4	6.5	2.3	-5.9	0.2	nt
COc1cccc(-n2nnc3c(=O)n(CC(=O)Nc4ccccc4C)cnc32)c1	3.1	-5.1	-7.5	-9.8	32.1*	-2.9	17.2
SMILES	ARFGAP1 inhibitor	PAFAH1B2 inh	PAFAH2 FP inh	PAFAH1B3 FP inh	ASAP1 inh	pPAFAH FP inh	ASAP1 inh confirm
Cc1cccc(C2=NN(c3ccccc3)[C@@H](C(=O)N3CCOC3=O)[C@@H]2c2ccccc2)c1	-5.8	4.8	0.1	10.8	11.2	7.5	nt
Cc1nc(NCCc2ccc(S(N)(=O)=O)cc2)c2c(C)c(C)sc2n1	14.4	2.5	-10.3	3.1	24.7*	0.0	3.2
C=CCn1cnnc1SCC(=O)NCC1COc2ccccc2O1 (stereo not drawn)	3.4	-0.6	9.2	1.5	30.9*	nt	9.1
N#Cc1c(-c2ccc(Cl)cc2)ccn2nc(C3CCCCC3)nc12	0.4	-3.6	2.6	7.4	26.9*	2.8	5.3
CC1(c2ccccc2)NC(=O)N(CCN2C(=O)c3ccccc3C2=O)C1=O (stereo not drawn)	11.9	3.4	2.1	3.4	24.9*	1.3	6.5
COc1ccc(CN2C(=O)c3ccccc3C2=O)cc1C(=O)N(C)CC(=O)Nc1ccc(F)cc1	5.5	6.0	-0.1	2.4	5.9	4.7	nt
Cn1cccc1C(=O)NC(=O)COC(=O)CNS(=O)(=O)c1ccc(Br)cc1	-4.3	13.8	5.7	7.5	-4.7	9.0	nt
O=C1C2CC3N1CCC31c3ccccc3-n3c1c2ccc3=O (stereo not drawn)	-2.2	-0.4	-6.5	6.7	0.3	nt	nt
CC(=O)n1cc(/C=N/NC(=O)c2ccccc2Cl)c2ccccc21	nt	2.6	5.7	7.9	nt	1.6	nt
CC1(C)Cc2c(c(-c3ccco3)nc3sc4c(NCCO)ncnc4c23)CO1	-7.1	4.8	-0.2	10.2	30.3*	3.9	1.0
COC(=O)c1ccc(C(=O)OCc2nc3cc4ccccc4cc3[nH]2)cc1	4.7	3.5	2.9	-14.4	26.3*	-3.4	4.7
COC(=O)C[C@H]1CC[C@@H](NC(=O)Nc2c(C)noc2C)[C@@H](CO)O1	-4.3	nt	nt	nt	1.7	nt	nt
COc1cc(N)c2ncccc2c1Br	15.2	1.5	9.2	11.2	27.7*	nt	11.2
O=C1C(Nc2ccccc2)=C(N2CCCCC2)C(=O)c2ccccc21	10.0	17.2	36.8*	59.6*	29.9*	4.6	16.8
CCNC(=O)NC(=O)C(C)Sc1nc2ccccc2c(=O)n1-c1cccnc1 (stereo not drawn)	4.0	-6.7	-5.5	8.1	2.2	4.8	nt
O=[N+]([O-])c1ccccc1OCCOc1ccccc1[N+](=O)[O-]	34.9*	-2.0	-4.9	-13.0	81.3*	0.8	102.1*
Cc1ccc(C(=O)N2CCC[C@@H]2C(=O)N2CCC[C@H]2C(=O)NCc2ccccc2)cc1	-5.6	nt	nt	nt	1.1	nt	nt
CCCCn1nnnc1C(c1cc2ccccc2o1)N1CCN(C(=O)OCC)CC1 (stereo not drawn)	0.5	nt	nt	nt	11.4	nt	nt
